Values belong to the compound of their own block, whether it stands above or below them.
How the values were obtained:
[1] = tested on: Cystic fibrosis transmembrane conductance regulator (Homo sapiens), P13569 [F508del]; assay: Potentiation of human CFTR F508del mutant expressed in mouse NIH-3T3 cells at 30 uM after 30 mins by fluorescent voltage sensing optical assay relative to VRT-532; assay type: cell-based; conditions: NIH3T3
Procedure, shortened: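 Same F508del-CFTR NIH-3T3 membrane-potential assay: 27 °C correction for 16–24 h, dye plus compound for 30 min at room temperature, then forskolin in Cl−-free bath. Compounds below 50% activity at 30 μM were not titrated. Their response at 30 μM is given as % of VRT-532.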

[2] = target: Cystic fibrosis transmembrane conductance regulator (Homo sapiens, UniProt P13569, F508DEL); assay: Potentiation of human CFTR F508del mutant expressed in mouse NIH-3T3 cells after 30 mins by fluorescent voltage sensing optical assay; assay type: cell-based, NIH3T3
Chain of Cystic fibrosis transmembrane conductance regulator (P13569 as listed by the source): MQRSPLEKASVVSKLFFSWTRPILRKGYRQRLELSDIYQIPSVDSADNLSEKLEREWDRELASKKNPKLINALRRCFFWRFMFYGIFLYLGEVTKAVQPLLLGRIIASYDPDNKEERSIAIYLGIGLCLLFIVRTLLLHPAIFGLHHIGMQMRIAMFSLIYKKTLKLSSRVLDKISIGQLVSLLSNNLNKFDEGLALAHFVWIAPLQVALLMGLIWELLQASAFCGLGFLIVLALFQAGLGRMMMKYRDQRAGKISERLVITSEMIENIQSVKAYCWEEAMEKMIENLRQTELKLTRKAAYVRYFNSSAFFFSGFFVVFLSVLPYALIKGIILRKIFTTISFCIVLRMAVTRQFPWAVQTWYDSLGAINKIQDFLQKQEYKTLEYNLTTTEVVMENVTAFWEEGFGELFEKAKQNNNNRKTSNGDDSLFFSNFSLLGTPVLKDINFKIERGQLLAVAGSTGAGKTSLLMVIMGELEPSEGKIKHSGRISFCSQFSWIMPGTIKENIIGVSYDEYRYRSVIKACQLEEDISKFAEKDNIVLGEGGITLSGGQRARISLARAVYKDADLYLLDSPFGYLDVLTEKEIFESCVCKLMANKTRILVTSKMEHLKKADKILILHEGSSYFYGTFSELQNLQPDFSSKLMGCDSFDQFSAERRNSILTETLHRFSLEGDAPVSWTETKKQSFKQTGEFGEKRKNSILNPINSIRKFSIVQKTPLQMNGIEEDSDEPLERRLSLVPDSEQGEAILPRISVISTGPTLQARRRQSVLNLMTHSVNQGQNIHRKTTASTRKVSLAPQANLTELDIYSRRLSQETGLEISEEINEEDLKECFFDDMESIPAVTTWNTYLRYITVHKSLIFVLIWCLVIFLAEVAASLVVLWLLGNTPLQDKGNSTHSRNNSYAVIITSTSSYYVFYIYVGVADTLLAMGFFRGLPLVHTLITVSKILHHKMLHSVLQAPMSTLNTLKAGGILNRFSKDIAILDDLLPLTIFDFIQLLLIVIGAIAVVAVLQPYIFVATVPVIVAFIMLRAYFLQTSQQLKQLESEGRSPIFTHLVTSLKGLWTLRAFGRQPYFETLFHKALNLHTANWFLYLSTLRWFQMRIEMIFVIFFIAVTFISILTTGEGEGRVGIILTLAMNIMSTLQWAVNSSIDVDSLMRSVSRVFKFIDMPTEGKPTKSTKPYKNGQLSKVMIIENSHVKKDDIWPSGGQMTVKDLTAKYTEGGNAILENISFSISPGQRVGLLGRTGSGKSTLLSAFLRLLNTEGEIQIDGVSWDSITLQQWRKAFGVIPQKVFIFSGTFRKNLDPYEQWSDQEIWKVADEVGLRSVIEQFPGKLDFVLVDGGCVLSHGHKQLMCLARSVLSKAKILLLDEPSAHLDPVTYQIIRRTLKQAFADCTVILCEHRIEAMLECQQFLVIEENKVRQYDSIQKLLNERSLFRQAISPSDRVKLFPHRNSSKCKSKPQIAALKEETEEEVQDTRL
Procedure, shortened: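 NIH-3T3 fibroblasts stably expressing human F508del-CFTR were held 16–24 h at 27 °C to correct misfolding. Cells were washed in NaCl/HEPES bath, pH 7.4, then loaded with voltage-sensing dyes plus compound for 30 min at room temperature. Cl−-free bath with forskolin was added once, and membrane potential change was read by fluorescence. EC50 is mean ± SD of at least three determinations.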

[3] = Clearance in beagle dog at 1 mg/kg, iv; assay type: ADME, organism-based, Canis lupus familiaris; design: dose 1 mg/kg, route intravenous; conditions: in vivo
Procedure, shortened: (§1)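 Animals (n = 3/group; male mouse, Sprague-Dawley rat, beagle dog, cynomolgus monkey) got a single iv dose in dimethyl isosorbide/ethanol/PEG400/D5W (10%/15%/35%/40%) at 1 mL/kg. Heparinized blood was drawn via an indwelling carotid cannula from predose to 48 h. Plasma was assayed by LC/MS/MS (LLOQ 1 ng/mL, linear 1–2500 ng/mL). Parameters came from noncompartmental analysis of mean profiles using measured doses.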

[4] = Half life in Sprague-Dawley rat at 2.5 mg/kg, iv; assay type: ADME, organism-based; design: dose 2.5 mg/kg, route intravenous; conditions: in vivo; procedure, shortened: as §1
[5] = Binding affinity to ligand-gated chloride channel (unknown origin); design: species or system Homo sapiens
[6] = Volume of distribution at steady state in beagle dog at 1 mg/kg, iv; assay type: ADME, organism-based, Canis lupus familiaris; design: dose 1 mg/kg, route intravenous; conditions: in vivo, read-out: Vdss; procedure, shortened: as §1
[7] = Clearance in Sprague-Dawley rat at 2.5 mg/kg, iv; assay type: ADME, organism-based; design: dose 2.5 mg/kg, route intravenous; conditions: in vivo; procedure, shortened: as §1
[8] = Oral bioavailability in Sprague-Dawley rat at 2.5 mg/kg; assay type: ADME, organism-based; conditions: in vivo
Procedure, shortened: (§2)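 Single oral dose, n = 3/group. Heparinized carotid-cannula blood was sampled at predose, 0.25, 0.5, 1, 1.5, 2, 4, 8, 12 and 24 h. Plasma levels were measured by LC/MS/MS (LLOQ 1 ng/mL). AUC and bioavailability were derived by noncompartmental analysis of mean concentration–time profiles against the iv arm.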

[9] = Half life in beagle dog at 1 mg/kg, iv; assay type: ADME, organism-based, Canis lupus familiaris; design: dose 1 mg/kg, route intravenous; conditions: in vivo; procedure, shortened: as §1
[10] = target: GABA-A receptor; benzodiazepine site (Homo sapiens); assay: Binding affinity to GABAA receptor (unknown origin)
[11] = Volume of distribution at steady state in Sprague-Dawley rat at 2.5 mg/kg, iv; assay type: ADME, organism-based; design: dose 2.5 mg/kg, route intravenous; conditions: in vivo, read-out: Vdss; procedure, shortened: as §1
[12] = Half life in Sprague-Dawley rat at 1.57 mg/kg, iv; assay type: ADME, organism-based; design: dose 1.57 mg/kg, route intravenous; conditions: in vivo; procedure, shortened: as §1
[13] = Volume of distribution at steady state in Sprague-Dawley rat at 1.57 mg/kg, iv; assay type: ADME, organism-based; design: dose 1.57 mg/kg, route intravenous; conditions: in vivo, read-out: Vdss; procedure, shortened: as §1
[14] = Clearance in Sprague-Dawley rat at 1.57 mg/kg, iv; assay type: ADME, organism-based; design: dose 1.57 mg/kg, route intravenous; conditions: in vivo; procedure, shortened: as §1
[15] = AUC (0 to infinity) in Sprague-Dawley rat at 1.57 mg/kg, iv; assay type: ADME, organism-based; design: time infinity, dose 1.57 mg/kg, route intravenous; conditions: plasma
Procedure, shortened: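 Male Sprague−Dawley rats, n = 3/group, single iv dose in dimethyl isosorbide/ethanol/PEG400/D5W (10%/15%/35%/40%) at 1 mL/kg. Carotid cannula blood at predose, 5, 15, 30, 45 min and 1, 2, 4, 6, 8, 12, 24, 36, 48 h. Plasma levels by LC/MS/MS (LLOQ 1 ng/mL, linear 1–2500 ng/mL). Noncompartmental analysis of mean profiles using measured doses.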

[16] = Half life in beagle dog at 0.9 mg/kg, iv; assay type: ADME, organism-based, Canis lupus familiaris; design: dose 0.9 mg/kg, route intravenous; conditions: in vivo; procedure, shortened: as §1
[17] = AUC (0 to infinity) in Sprague-Dawley rat at 3 mg/kg, po; assay type: ADME, organism-based; design: time infinity, dose 3 mg/kg, route oral; conditions: plasma; procedure, shortened: as §2
Cytochrome P450 2E1 = Cytochrome P450 2E1 (Homo sapiens, UniProt P05181); assay: Inhibition of CYP2E1 (unknown origin); assay type: ADME
Chain of Cytochrome P450 2E1 (P05181 whole entry): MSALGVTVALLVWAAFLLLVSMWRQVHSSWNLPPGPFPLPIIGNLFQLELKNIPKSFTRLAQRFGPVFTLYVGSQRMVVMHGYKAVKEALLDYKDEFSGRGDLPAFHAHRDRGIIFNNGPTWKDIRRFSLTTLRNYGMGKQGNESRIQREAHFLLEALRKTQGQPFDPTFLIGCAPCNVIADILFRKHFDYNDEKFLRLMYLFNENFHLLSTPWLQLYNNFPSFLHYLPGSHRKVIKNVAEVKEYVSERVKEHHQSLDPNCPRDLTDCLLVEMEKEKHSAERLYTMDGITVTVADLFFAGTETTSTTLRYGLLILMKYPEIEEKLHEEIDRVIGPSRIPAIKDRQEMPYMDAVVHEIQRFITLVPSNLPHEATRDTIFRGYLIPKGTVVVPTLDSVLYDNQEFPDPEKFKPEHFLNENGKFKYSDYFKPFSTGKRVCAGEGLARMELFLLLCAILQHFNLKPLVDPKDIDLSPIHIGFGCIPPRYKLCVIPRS

[18] = Half life in Cynomolgus monkey at 0.8 mg/kg, iv; assay type: ADME, organism-based, Macaca fascicularis; design: dose 0.8 mg/kg, route intravenous; conditions: in vivo; procedure, shortened: as §1
[19] = Volume of distribution at steady state in beagle dog at 0.9 mg/kg, iv; assay type: ADME, organism-based, Canis lupus familiaris; design: dose 0.9 mg/kg, route intravenous; conditions: in vivo, read-out: Vdss; procedure, shortened: as §1
Canis familiaris [20] = assay: AUC (0 to infinity) in beagle dog at 3.8 mg/kg, po; conditions: in vivo
[21] = Volume of distribution at steady state in mouse at 3 mg/kg, iv; assay type: ADME, organism-based; design: dose 3 mg/kg, route intravenous; conditions: in vivo, read-out: Vdss; procedure, shortened: as §1
[22] = Volume of distribution at steady state in Cynomolgus monkey at 0.8 mg/kg, iv; assay type: ADME, organism-based, Macaca fascicularis; design: dose 0.8 mg/kg, route intravenous; conditions: in vivo, read-out: Vdss; procedure, shortened: as §1
[23] = Clearance in mouse at 3 mg/kg, iv; assay type: ADME, organism-based; design: dose 3 mg/kg, route intravenous; conditions: in vivo; procedure, shortened: as §1
[24] = Clearance in Cynomolgus monkey at 0.8 mg/kg, iv; assay type: ADME, organism-based, Macaca fascicularis; design: dose 0.8 mg/kg, route intravenous; conditions: in vivo; procedure, shortened: as §1
[25] = Half life in mouse at 3 mg/kg, iv; assay type: ADME, organism-based; design: dose 3 mg/kg, route intravenous; conditions: in vivo; procedure, shortened: as §1
Canis familiaris [26] = assay: Oral bioavailability in beagle dog at 3.8 mg/kg; conditions: in vivo

Chain of Cystic fibrosis transmembrane conductance regulator (Homo sapiens), P13569 [F508del] (P13569 as listed by the source): as the sequence (P13569 as listed by the source) above

SMILES: O=C(Nc1ccc2cn[nH]c2c1)c1c[nH]c2ccccc2c1=O
EC50 [2]: 5.6 µM

SMILES: O=C(Nc1ccc2cc[nH]c2c1)c1c[nH]c2ccccc2c1=O
clearance [3]: 1.02 L/h/kg
half-life [4]: 1.3 h
IC50 [5]: 0.1 µM
Vd [6]: 1.6 L/kg
EC50 [2]: 0.1 µM
clearance [7]: 1.68 L/h/kg
bioavailability [8]: 11%
half-life [9]: 0.9 h
IC50 [10]: 0.1 µM
Vd [11]: 2.4 L/kg

SMILES: O=C(c1cnc2ccccc2c1)N(Cc1ccccc1)Cc1ccccc1
EC50 [2]: 16 µM

SMILES: O=C(Nc1ccc2c(c1)NCC2)c1c[nH]c2ccccc2c1=O
EC50 [2]: 0.4 µM

SMILES: O=C(c1cnccc1O)N(Cc1ccccc1)Cc1ccccc1
Activity [1]: 2%

SMILES: CC(C)(C)c1ccc(NC(=O)c2c[nH]c3ccccc3c2=O)cc1
EC50 [2]: 0.1 µM

SMILES: O=C(Nc1ccc2cc[nH]c2n1)c1c[nH]c2ccccc2c1=O
Activity [1]: 13%

SMILES: CCc1cccc(CC)c1NC(=O)c1c[nH]c2ccccc2c1=O
EC50 [2]: 1.5 µM

SMILES: CCc1ccc(NC(=O)c2c[nH]c3ccccc3c2=O)cc1
EC50 [2]: 0.8 µM

SMILES: Cn1ccc2ccc(NC(=O)c3c[nH]c4ccccc4c3=O)cc21
EC50 [2]: 6.4 µM

Second part, the compound after the results:

Activity [1]: 19%
SMILES: O=C(Oc1ccc2cc[nH]c2c1)c1c[nH]c2ccccc2c1=O

EC50 [2]: 0.02 µM
SMILES: CCc1cc2cc[nH]c2cc1NC(=O)c1c[nH]c2ccccc2c1=O

EC50 [2]: 1.3 µM
SMILES: O=C(Nc1ccccc1)c1c[nH]c2ccccc2c1=O

EC50 [2]: 0.2 µM
SMILES: CCc1ccccc1NC(=O)c1c[nH]c2ccccc2c1=O

EC50 [2]: 6.9 µM
SMILES: Nc1cccc(NC(=O)c2c[nH]c3ccccc3c2=O)c1

Activity [1]: 13%
SMILES: CC(C)(C)c1ccc(NC(=O)c2c[nH]c3ccccc3c2=O)cc1C(=O)O

EC50 [2]: 0.1 µM
SMILES: CC(C)(C)c1ccc(NC(=O)c2c[nH]c3ccccc3c2=O)cc1N

EC50 [2]: 0.8 µM
SMILES: O=C(Nc1ccc2ccccc2c1)c1c[nH]c2ccccc2c1=O

EC50 [2]: 0.2 µM
SMILES: CC(C)c1ccc(NC(=O)c2c[nH]c3ccccc3c2=O)cc1

half-life [12]: 1.1 h
EC50 [2]: 0.002 µM
Vd [13]: 2.9 L/kg
clearance [14]: 3.77 L/h/kg
AUC(0-inf) [15]: 0.52 µg·h/mL
SMILES: CC(C)(C)c1cc(F)c(NC(=O)c2c[nH]c3ccccc3c2=O)cc1O

EC50 [2]: 6.1 µM
SMILES: O=C(Nc1ccc2[nH]ccc2c1)c1c[nH]c2ccccc2c1=O

EC50 [2]: 0.3 µM
SMILES: CC(C)c1ccc(NC(=O)c2c[nH]c3ccccc3c2=O)cc1N

half-life [16]: 13 h
AUC(0-inf) [17]: 4.8 µg·h/mL
IC50 (Cytochrome P450 2E1): > 20 µM
half-life [18]: 6.7 h
Vd [19]: 0.7 L/kg
AUC (Canis familiaris [20]): 13.5 µg·h/mL
Vd [21]: 2.8 L/kg
Vd [22]: 2.2 L/kg
EC50 [2]: 0.003 µM
clearance [23]: 1.2 L/h/kg
clearance [24]: 0.444 L/h/kg
half-life [25]: 1.3 h
F (Canis familiaris [26]): 43%
SMILES: CC(C)(C)c1cc(C(C)(C)C)c(NC(=O)c2c[nH]c3ccccc3c2=O)cc1O [IVACAFTOR]

EC50 [2]: 1.7 µM
SMILES: CCc1ccc(NC(=O)c2c[nH]c3ccccc3c2=O)cc1N
